ChEMBL document CHEMBL1132611, “Novel, potent, and selective phosphodiesterase-4 inhibitors as antiasthmatic agents: synthesis and biological activities of a series of 1-pyridylnaphthalene derivatives” (J Med Chem, 1999)
“And” between values parts separate entries of the source, which are not always exact repeats. Equal entries are not always repeated.

Legend:
Phosphodiesterase 1 = Phosphodiesterase 1 (Homo sapiens, UniProt P54750+Q01064+Q14123); assay: Inhibition of Phosphodiesterase 1 of guinea pig cardiac ventricle; type: protein assay, Cavia porcellus; conditions: target entry is the homologue from another species
Outline: (§1)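 PDE1, 2 and 3 came from guinea pig cardiac ventricle and PDE4 and 5 from lung, separated by Resource-Q anion exchange on a sodium acetate gradient at pH 6.5. Assays used 1.0 µM [3H]cAMP or [3H]cGMP in 50 mM Tris-HCl pH 8.0, 5 mM MgCl2 and 4 mM 2-mercaptoethanol, for 30 min at 30 °C. Substrate hydrolysis was kept at or below 20%. Triplicates were run at 3–4 inhibitor levels, and IC50 was read graphically.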

Phosphodiesterase 4 [1] = target: T1, Phosphodiesterase 4 (Homo sapiens, UniProt P27815+Q08499+Q07343+Q08493); assay: In vitro inhibition of Phosphodiesterase 4 from guinea pig lung; type: protein assay, Cavia porcellus; conditions: target entry is the homologue from another species
Phosphodiesterase 3 [2] = target: T2, Phosphodiesterase 3 (Homo sapiens, UniProt Q14432+Q13370); assay: In vitro inhibition of Phosphodiesterase 3 activity from guinea pig cardiac ventricle; type: protein assay, Cavia porcellus; conditions: target entry is the homologue from another species; outline: as §1
Cavia porcellus [3] = organism: Cavia porcellus; assay: Inhibition of antigen-induced bronchoconstriction in guinea pigs (95% confidence); type: functional
Outline: (§2)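 Male Hartley guinea pigs were passively sensitised with iv rabbit anti-ovalbumin antiserum and challenged with ovalbumin 30 µg/kg iv 20–28 h later. Animals were under α-chloralose anaesthesia, ventilated, and paralysed with gallamine. Overflow volume was measured by Konzett–Rössler and expressed as a percentage of the maximum. Compound was given iv 2 min before challenge. ED50 came from the dose–inhibition curve with 95% confidence limits.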

Cavia porcellus [4] = assay: Inhibition of antigen-induced bronchoconstriction in guinea pigs 0.3 mg/kg intravenous dose; type: functional; outline: as §2
Cavia porcellus [5] = assay: Change in guinea pig heart rate at 0.1 mg/kg intravenous dose; type: functional
Cavia porcellus [6] = assay: Inhibition of antigen-induced bronchoconstriction in guinea pigs 0.1 mg/kg intravenous dose; type: functional; outline: as §2
Cavia porcellus [7] = assay: Inhibition of antigen-induced bronchoconstriction in guinea pigs at 1 mg/kg intravenous dose; type: functional; outline: as §2
Cavia porcellus [8] = assay: Change in guinea pig heart rate at 1 mg/kg intravenous dose; type: functional
Cavia porcellus [9] = assay: Change in guinea pig heart rate at 3 mg/kg intravenous dose; type: functional
Cavia porcellus [10] = assay: Inhibition of antigen-induced bronchoconstriction in guinea pigs 3 mg/kg intravenous dose; type: functional; outline: as §2
Cavia porcellus [11] = assay: Change in guinea pig heart rate at 0.3 mg/kg intravenous dose; type: functional
[12] = target: cGMP-dependent 3',5'-cyclic phosphodiesterase (Homo sapiens, UniProt O00408); assay: Inhibition of guinea pig cardiac ventricle Phosphodiesterase 2; set-up: species or system Cavia porcellus; conditions: target entry is the homologue from another species; outline: as §1
cGMP-dependent 3',5'-cyclic phosphodiesterase, sequence (O00408 whole entry): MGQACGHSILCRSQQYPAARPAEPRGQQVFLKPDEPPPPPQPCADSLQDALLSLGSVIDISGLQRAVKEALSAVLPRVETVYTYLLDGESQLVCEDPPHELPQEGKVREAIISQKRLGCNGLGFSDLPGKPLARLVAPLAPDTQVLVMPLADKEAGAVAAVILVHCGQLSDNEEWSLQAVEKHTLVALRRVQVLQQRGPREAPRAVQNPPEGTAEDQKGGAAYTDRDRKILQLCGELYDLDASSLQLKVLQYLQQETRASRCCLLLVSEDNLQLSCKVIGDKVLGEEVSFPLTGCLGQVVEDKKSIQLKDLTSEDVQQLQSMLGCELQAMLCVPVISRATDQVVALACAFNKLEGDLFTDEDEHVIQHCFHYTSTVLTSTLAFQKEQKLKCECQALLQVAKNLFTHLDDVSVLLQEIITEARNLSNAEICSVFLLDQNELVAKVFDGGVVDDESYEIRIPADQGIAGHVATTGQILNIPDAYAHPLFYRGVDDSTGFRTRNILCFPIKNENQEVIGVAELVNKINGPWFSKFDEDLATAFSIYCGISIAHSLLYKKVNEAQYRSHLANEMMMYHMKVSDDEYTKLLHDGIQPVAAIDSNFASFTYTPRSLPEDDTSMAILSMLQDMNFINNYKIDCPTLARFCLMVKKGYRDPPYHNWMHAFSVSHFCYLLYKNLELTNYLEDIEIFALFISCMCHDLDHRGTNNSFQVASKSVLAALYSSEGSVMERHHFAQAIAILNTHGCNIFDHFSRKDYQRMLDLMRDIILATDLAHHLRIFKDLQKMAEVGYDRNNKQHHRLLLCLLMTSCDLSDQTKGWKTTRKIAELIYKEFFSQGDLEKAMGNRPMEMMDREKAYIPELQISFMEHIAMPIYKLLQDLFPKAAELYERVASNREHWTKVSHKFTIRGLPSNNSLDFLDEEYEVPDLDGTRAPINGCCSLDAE

Cavia porcellus [13] = organism: Cavia porcellus; assay: Inhibition of histamine-induced bronchoconstriction in guinea pigs (95% confidence); type: functional
Outline: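 Guinea pigs received intraduodenal compound, and bronchoconstriction was induced with histamine dihydrochloride 2 µg/kg iv. Pulmonary inflation pressure was recorded in ventilated, gallamine-paralysed animals. ED50 was taken from the dose–inhibition curve using at least three doses, with 95% confidence limits.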

Cavia porcellus [14] = assay: Inhibition of antigen-induced bronchoconstriction in guinea pigs at 0.03 mg/kg intravenous dose; type: functional; outline: as §2
Phosphodiesterase 4 [15] = target: T1, Phosphodiesterase 4; assay: Emetic effect in ferrets at peroral 100 mg/kg dose; type: functional, organism-based; set-up: dose 100 mg/kg; conditions: Mustela putorius furo; target entry is the homologue from another species
Phosphodiesterase 4 [16] = target: T1, Phosphodiesterase 4; assay: (§3) Displacement of [3H]- rolipram binding to guinea pig brain; type: tissue-based, Cavia porcellus; conditions: target entry is the homologue from another species
Phosphodiesterase 3 [17] = target: T2, Phosphodiesterase 3; assay: Inhibition of guinea pig cardiac ventricle Phosphodiesterase 3; type: protein assay, Cavia porcellus; conditions: target entry is the homologue from another species; outline: as §1
Cavia porcellus [18] = assay: Change in guinea pig heart rate at 0.03 mg/kg intravenous dose; type: functional
Cavia porcellus [19] = organism: Cavia porcellus; assay: Inhibition of antigen-induced bronchoconstriction in guinea pigs; type: functional; outline: as §2
Cavia porcellus [20] = assay: Inhibition of antigen-induced bronchoconstriction in guinea pigs at 0.01 mg/kg intravenous dose; type: functional; outline: as §2
Phosphodiesterase 4 [21] = target: T1, Phosphodiesterase 4; assay: Emetic effect in ferrets at peroral 10 mg/kg; type: functional, organism-based; set-up: dose 10 mg/kg; conditions: Mustela putorius furo; target entry is the homologue from another species
Phosphodiesterase 4 [22] = target: T1, Phosphodiesterase 4; assay: as §3; type: tissue-based, Cavia porcellus; conditions: target entry is the homologue from another species; remark: listed apart in the source
Outline: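 Guinea pig brain membranes were made by homogenising in 20 mM Tris-HCl pH 7.4 with 2 mM MgCl2 and 0.1 mM DTT, spun at 45000g, washed and stored at -80 °C. Competition used 3 nM [3H]-(±)-rolipram at 30 °C for 60 min in 25 mM Tris-HCl pH 7.4, 5 mM MgCl2 and 0.05 mM 5'-AMP. Bound ligand was separated by filtration and counted by scintillation.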

Cavia porcellus [23] = assay: Change in guinea pig heart rate at 0.01 mg/kg intravenous dose; type: functional
Phosphodiesterase 4 [24] = target: T1, Phosphodiesterase 4; assay: Emetic effect in ferrets at peroral 30 mg/kg dose; type: functional, organism-based; set-up: dose 30 mg/kg; conditions: Mustela putorius furo; target entry is the homologue from another species
Phosphodiesterase 4 [25] = target: T1, Phosphodiesterase 4; assay: Emetic effect in ferrets at peroral 100 mg/kg; type: functional, organism-based; set-up: dose 100 mg/kg; conditions: Mustela putorius furo; target entry is the homologue from another species
Phosphodiesterase 4 [26] = target: T1, Phosphodiesterase 4; assay: Inhibition of guinea pig lung Phosphodiesterase 4; type: protein assay, Cavia porcellus; conditions: target entry is the homologue from another species; outline: as §1
Canis familiaris [27] = assay: Emetic effect in dog at 0.3 mg/kg dose, iv; type: functional, Canis lupus familiaris
Canis familiaris [28] = assay: Emetic effect in dog at 1 mg/kg dose, iv; type: functional, Canis lupus familiaris

| SMILES | IC50 (Phosphodiesterase 1) | IC50 (Phosphodiesterase 4 [1]) | IC50 (Phosphodiesterase 3 [2]) | ED50 (Cavia porcellus [3]) | Reduction (Cavia porcellus [6]) | other results |
| --- | --- | --- | --- | --- | --- | --- |
| COc1cc2cc(CO)c(CO)c(-c3ccnc(-n4ccccc4=O)c3)c2cc1OC | 50000 nM | 80 nM | 2000 nM | – | – | – |
| Cl.O=c1c2ccccc2c(-c2cccnc2)nn1-c1cc(-c2c(CO)c(CO)cc3ccccc23)ccn1 | > 100000 nM | 5000 nM | 50000 nM | – | – | – |
| COc1cc2cc(CO)c(CO)c(-c3ccnc(-n4ccc(=O)c5ccccc54)c3)c2cc1OC | 9000 nM | 40 nM | 400 nM | – | – | – |
| CCOc1cc2cc(CO)c(CO)c(-c3ccnc(-n4nc(-c5cccnc5)c5ccccc5c4=O)c3)c2cc1OC.Cl | 20000 nM | 0.9 nM | 34 nM | 0.17 mg/kg | 23% | Reduction (Cavia porcellus [4]): 77%; Heart rate (Cavia porcellus [5]; 0.1 mg/kg): 7 delta beats min-1 and 18 delta beats min-1 |
| COC(=O)c1cc2cc(OC)c(OC)cc2c(-c2ccnc(-n3nc(-c4cccnc4)c4ccccc4c3=O)c2)c1C(=O)OC.Cl | – | 150 nM | 29000 nM | – | – | – |
| COc1cc2cc(CO)c(CO)c(-c3ccnc(-n4c(=O)c5ccccc5c5ccccc54)c3)c2cc1OC | – | 0.2 nM | 41 nM | 1.2 mg/kg | – | Reduction (Cavia porcellus [7]): 38%; Heart rate (Cavia porcellus [8]): 18 delta beats min-1; Heart rate (Cavia porcellus [9]): 15 delta beats min-1; Reduction (Cavia porcellus [10]): 91% |
| COc1cc2cc(CO)c(CO)c(-c3ccc(-n4nc(-c5cccnc5)c5ccccc5c4=O)nc3)c2cc1OC.Cl | > 100000 nM | 40 nM | 80000 nM | – | – | – |
| CCOc1cc2c(-c3ccnc(-n4nc(-c5cccnc5)c5ccccc5c4=O)c3)c(CO)c(CO)cc2cc1OC.Cl | 3000 nM | 0.16 nM | 490 nM | 0.18 mg/kg | 39% | Reduction (Cavia porcellus [4]): 69%; Heart rate (Cavia porcellus [5]): 3 delta beats min-1; Heart rate (Cavia porcellus [11]): 7 delta beats min-1 |
| COc1ccc(C2CNC(=O)C2)cc1OC1CCCC1 (racemic) [ROLIPRAM] | > 100000 nM | – | > 300000 nM | – | – | IC50 [12]: > 100000 nM |
| COc1cc2ccc(CO)c(-c3ccnc(-n4nc(-c5cccnc5)c5ccccc5c4=O)c3)c2cc1OC.Cl | – | 31 nM | 700 nM | – | – | – |
| COc1cc2cc(CO)c(CO)c(-c3ccnc(-n4c(=O)ccc5ccccc54)c3)c2cc1OC | 2000 nM | 2.8 nM | 330 nM | 0.12 mg/kg | 68% | ED50 (Cavia porcellus [13]): 0.4 mg/kg; Reduction (Cavia porcellus [7]): 86%; Reduction (Cavia porcellus [14]): -11%; Emesis (vomiting/tested) (Phosphodiesterase 4 [15]): 4; Ki (Phosphodiesterase 4 [16]): 6.2 nM; Reduction (Cavia porcellus [10]): 90% |
| COc1cc2cc(CO)c(CO)c(-c3ccnc(-n4ncc5ccccc5c4=O)c3)c2cc1OC | 5000 nM | 0.68 nM | 250 nM | 0.24 mg/kg | 25% | Heart rate (Cavia porcellus [5]): 16 delta beats min-1; Reduction (Cavia porcellus [7]): 87%; Heart rate (Cavia porcellus [8]): 11 delta beats min-1; Heart rate (Cavia porcellus [9]): 55 delta beats min-1; Reduction (Cavia porcellus [10]): 91% |
| COc1cc2c(-c3ccnc(-n4nc(-c5cccnc5)c5ccccc5c4=O)c3)c(CO)c(CO)cc2cc1OCc1ccccc1.Cl.Cl | – | 700 nM | – | – | – | IC50 (Phosphodiesterase 3 [17]): > 100000 nM |
| COc1cc2cc(CO)c(CO)c(-c3ccnc(-n4nc(-c5cccnc5)c5ccccc5c4=O)c3)c2cc1OCc1ccccc1.Cl | – | 17 nM | 16000 nM | – | – | – |
| COc1cc2cc(CO)c(CO)c(-c3ccnc(-n4nc(-c5ccccn5)c5ccccc5c4=O)c3)c2cc1OC.Cl | 4000 nM | 0.55 nM | 170 nM | 0.18 mg/kg | 40% | Heart rate (Cavia porcellus [18]): 3 delta beats min-1; Reduction (Cavia porcellus [4]): 78%; Heart rate (Cavia porcellus [5]): 5 delta beats min-1; Reduction (Cavia porcellus [7]): 87%; Reduction (Cavia porcellus [14]): -25%; Heart rate (Cavia porcellus [8]): 22 delta beats min-1; Heart rate (Cavia porcellus [11]): 7 delta beats min-1 |
| COc1cc2cc(CO)c(CO)c(-c3ccnc(-n4nc(-c5ccncc5)c5ccccc5c4=O)c3)c2cc1OC.Cl | 2000 nM | 0.49 nM | 100 nM | – | 15% | Reduction (Cavia porcellus [4]): 82%; Heart rate (Cavia porcellus [5]): 12 delta beats min-1; Reduction (Cavia porcellus [7]): 92%; Heart rate (Cavia porcellus [8]): 29 delta beats min-1; ED50 (Cavia porcellus [19]): 0.17 mg/kg; Heart rate (Cavia porcellus [11]): 10 delta beats min-1 |
| COc1cc2cc(CO)c(CO)c(-c3ccnc(-n4nc(-c5cccnc5)c5ccccc5c4=O)c3)c2cc1OC.Cl | 2000 nM | 0.63 nM | 290 nM | 0.022 mg/kg | 73% | Reduction (Cavia porcellus [20]): 34%; Emesis (vomiting/tested) (Phosphodiesterase 4 [21]): 6; Ki (Phosphodiesterase 4 [22]): 3.5 nM; Heart rate (Cavia porcellus [23]): 1 delta beats min-1; Heart rate (Cavia porcellus [18]): 3 delta beats min-1; ED50 (Cavia porcellus [13]): 1.1 mg/kg; Heart rate (Cavia porcellus [5]): 1 delta beats min-1; Reduction (Cavia porcellus [14]): 61%; Emesis (vomiting/tested) (Phosphodiesterase 4 [24]): 4; Emesis (vomiting/tested) (Phosphodiesterase 4 [25]): 4 |
| COc1cc2cc(COC(C)=O)c(COC(C)=O)c(-c3ccnc(-n4nc(-c5cccnc5)c5ccccc5c4=O)c3)c2cc1OC.Cl | – | 190 nM | 3500 nM | – | – | – |
| COc1cc2cc(CO)c(CO)c(-c3cccc(-n4nc(-c5cccnc5)c5ccccc5c4=O)n3)c2cc1OC.Cl | – | 15 nM | 5600 nM | – | – | – |
| COc1cc2cc(CO)cc(-c3ccnc(-n4nc(-c5cccnc5)c5ccccc5c4=O)c3)c2cc1OC.Cl | – | 0.7 nM | 81 nM | – | – | Reduction (Cavia porcellus [7]): 33% |
| COc1cc2c(-c3ccnc(-n4nc(-c5cccnc5)c5ccccc5c4=O)c3)c(CO)c(CO)cc2cc1OC1CCCC1.Cl | – | 30 nM | 690 nM | – | – | – |
| CCOc1cc2cc(CO)c(CO)c(-c3ccnc(-n4nc(-c5cccnc5)c5ccccc5c4=O)c3)c2cc1OCC.Cl [T-2585.HCL] | 10000 nM | – | 1800 nM | 0.063 mg/kg | 57% | Emesis (vomiting/tested) (Phosphodiesterase 4 [21]): 4; Ki (Phosphodiesterase 4 [22]): 2.6 nM; Heart rate (Cavia porcellus [18]): 4 delta beats min-1; Reduction (Cavia porcellus [4]): 84%; ED50 (Cavia porcellus [13]): 0.033 mg/kg; Heart rate (Cavia porcellus [5]): 3 delta beats min-1; Reduction (Cavia porcellus [14]): 37%; Emesis (vomiting/tested) (Phosphodiesterase 4 [24]): 4; IC50 (Phosphodiesterase 4 [26]): 0.13 nM; Emesis (Canis familiaris [27]): 8 vomiting/tested; Heart rate (Cavia porcellus [11]): 2 delta beats min-1; IC50 [12]: 1300 nM; Emesis (Canis familiaris [28]): 4 vomiting/tested |
